Activity calls are given as the source filed them. No cut-off for these calls is given here.
Key:
C2C12 [1] = assay: Inhibition of TGFbeta1-induced fibrosis in mouse C2C12 cells assessed as reduction in alphaSMA protein expression level at 10 uM preincubated for 120 mins followed by TGFbeta1 addition and measured after 48 hrs by DAPI and rhodamine phalloidin staining based laser scanning confocal microscopic method relative to control; type: functional
In short: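 C2C12 cells were serum-starved for 24 h, preincubated 2 h with 10 μM inhibitor, then treated with 5.0 ng/mL TGFβ1 for 48 h. Confocal immunofluorescence used an anti-αSMA primary antibody with a fluorescein-conjugated anti-mouse secondary antibody. αSMA localization was assessed relative to F-actin microfilaments.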

C2C12 [2] = assay: Inhibition of TGFbeta1-induced fibrosis in mouse C2C12 cells assessed as reduction in SMalpha22 protein expression level at 10 uM preincubated for 30 mins followed by TGFbeta1 addition and measured after 48 hrs by Western blot analysis; type: functional, cell-based
In short: (§1)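 C2C12 myoblasts were seeded to 80% confluence. Cells received 10 μM inhibitor and 5.0 ng/mL TGFβ1, with inhibitor exposure of 30 min or 2 h. α-SMA and SMα22 were detected by Western blot with specific antibodies. Bands were quantified by densitometry and normalized to β-actin. Results are fold change over untreated control, mean ± SD of three independent experiments. Two-way ANOVA with Bonferroni post hoc test.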

C2C12 [3] = assay: Inhibition of TGFbeta1-induced fibrosis in mouse C2C12 cells assessed as reduction in SMalpha22 protein expression level at 10 uM preincubated for 2 hrs followed by TGFbeta1 addition and measured after 48 hrs by Western blot analysis; type: functional, cell-based; in short: as §1
C2C12 [4] = assay: Inhibition of TGFbeta1-induced fibrosis in mouse C2C12 cells assessed as reduction in alphaSMA protein expression level at 10 uM preincubated for 30 mins followed by TGFbeta1 addition and measured after 48 hrs by Western blot analysis; type: functional, cell-based; in short: as §1
C2C12 [5] = assay: Inhibition of TGFbeta1-induced fibrosis in mouse C2C12 cells assessed as reduction in alphaSMA protein expression level at 10 uM preincubated for 30 mins followed by TGFbeta1 addition and measured after 48 hrs by Western blot analysis relative to control; type: functional; in short: as §1
C2C12 [6] = assay: Inhibition of TGFbeta1-induced fibrosis in mouse C2C12 cells assessed as reduction in caveolin3 protein expression level preincubated for 2 hrs followed by TGFbeta1 addition and measured after 48 hrs by Western blot analysis relative to control; type: functional
C2C12 [7] = assay: Inhibition of TGFbeta1-induced fibrosis in mouse C2C12 cells preincubated for 2 hrs followed by TGFbeta1 addition and measured after 48 hrs by Western blot analysis relative to control

Structure (SMILES): CC(=O)OC[C@H]1O[C@@H](OCc2ccc(COc3cc(C)cc(CS(=O)(=O)c4ccccc4)c3)cc2)[C@H](OC(C)=O)[C@@H](OC(C)=O)[C@@H]1OC(C)=O
- inhibition at 10 µM (C2C12 [1]): 100%
- inhibition (C2C12 [2]): Active
- inhibition (C2C12 [3]): Active
- inhibition (C2C12 [4]): Active
- inhibition at 10 µM (C2C12 [5]): 100%
- inhibition (INH) (C2C12 [6]): 100%

Structure (SMILES): Cc1cc(CS(=O)(=O)c2ccccc2)cc(OCc2ccc(CN3CCC[C@@H]3CO)cc2)c1
- inhibition at 10 µM (C2C12 [1]): 100%
- inhibition (C2C12 [2]): Active
- inhibition (C2C12 [4]): Active

Structure (SMILES): Cc1cc(CS(=O)(=O)c2ccccc2)cc(OCc2ccc(CO[C@@H]3O[C@H](CO)[C@H](O)[C@H](O)[C@H]3O)cc2)c1
- inhibition (C2C12 [2]): inactive
- inhibition (C2C12 [4]): inactive

Structure (SMILES): CC(=O)N[C@H]1[C@H](OCc2ccc(COc3cc(C)cc(CS(=O)(=O)c4ccccc4)c3)cc2)O[C@H](CO)[C@@H](O)[C@@H]1O
- inhibition (C2C12 [4]): Active

Structure (SMILES): Cc1cc(CS(=O)(=O)c2ccccc2)cc(OCc2ccc(CO[C@@H]3O[C@H](CO)[C@@H](O)[C@H](O)[C@H]3O)cc2)c1
- inhibition at 10 µM (C2C12 [1]): 100%
- inhibition (C2C12 [2]): Active
- inhibition (C2C12 [4]): Active
- inhibition (INH) (C2C12 [7]): 100%
